Activity calls are given as the source filed them. No cut-off for these calls is given here.
Assays:
Histone deacetylase 2 = Histone deacetylase 2 (Homo sapiens, UniProt Q92769)
Mus musculus [1] = experiment: Toxicity in ICR mouse assessed as change in body weight at 400 to 1000 mg/kg, po treated for 7 days measured for 1 week; assay type: organism-based; parameters: dose 400-1000 mg/kg, route oral; details: in vivo, 168 h
Outline: (§1)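 ICR mice fasted overnight, then given vehicle (0.2 mL/20 g) or compound orally at 400, 600 or 1000 mg/kg (n = 10/group) daily for 7 days, then monitored 1 week; weighed daily for 1 week, then twice weekly; 2/10 deaths defines toxic dose.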

HCT-116 [2] = experiment: Induction of apoptosis in p53 knock down human HCT116 cells assessed as PARP cleavage at 1 uM after 24 hrs by immunoblotting analysis; assay type: functional, cell-based
[3] = Half life in ICR mouse at 10 mg/kg, po by LC-MS/MS analysis; assay type: ADME, organism-based; parameters: dose 10 mg/kg, route oral; details: in vivo
[4] = Cmax in ICR mouse at 10 mg/kg, po by LC-MS/MS analysis; assay type: ADME, organism-based; parameters: dose 10 mg/kg, route oral; details: in vivo
[5] = Clearance in ICR mouse at 2 mg/kg, iv by LC-MS/MS analysis; assay type: ADME, organism-based; parameters: dose 2 mg/kg, route intravenous; details: in vivo
Histone deacetylase 1 = Histone deacetylase 1 (Homo sapiens, UniProt Q13547); experiment: Inhibition of HDAC1 (unknown origin) using RHKK(Ac) (379 to 382) p53 peptide as substrate by fluorescence assay
Sequence of Histone deacetylase 1 (Q13547 whole entry): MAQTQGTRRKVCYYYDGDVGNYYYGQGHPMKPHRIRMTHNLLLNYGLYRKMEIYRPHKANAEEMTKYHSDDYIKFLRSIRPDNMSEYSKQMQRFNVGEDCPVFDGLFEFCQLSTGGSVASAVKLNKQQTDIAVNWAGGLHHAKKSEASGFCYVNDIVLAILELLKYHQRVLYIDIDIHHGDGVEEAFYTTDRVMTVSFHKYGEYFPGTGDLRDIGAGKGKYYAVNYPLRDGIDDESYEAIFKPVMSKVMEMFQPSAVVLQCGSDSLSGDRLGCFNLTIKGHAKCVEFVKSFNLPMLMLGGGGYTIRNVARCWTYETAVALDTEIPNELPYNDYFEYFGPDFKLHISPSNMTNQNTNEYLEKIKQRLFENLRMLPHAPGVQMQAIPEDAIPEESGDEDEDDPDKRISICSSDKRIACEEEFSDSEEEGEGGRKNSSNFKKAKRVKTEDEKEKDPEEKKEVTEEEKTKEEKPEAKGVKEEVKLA

[6] = Tmax in ICR mouse at 10 mg/kg, po by LC-MS/MS analysis; assay type: ADME, organism-based; parameters: dose 10 mg/kg, route oral; details: in vivo
HCT-116 [7] = experiment: Antitumor activity against human HCT116 cells xenografted in nude athymic mouse assessed as tumor growth inhibition at 100 mg/kg/day, po after 2 to 16 days relative to control; assay type: functional; details: read-out: TGI
Histone deacetylase 8 = molecular target: T1, Histone deacetylase 8 (Homo sapiens, UniProt Q9BY41); experiment: Inhibition of HDAC8 (unknown origin) by fluorescence assay
T1 sequence (Q9BY41 whole entry): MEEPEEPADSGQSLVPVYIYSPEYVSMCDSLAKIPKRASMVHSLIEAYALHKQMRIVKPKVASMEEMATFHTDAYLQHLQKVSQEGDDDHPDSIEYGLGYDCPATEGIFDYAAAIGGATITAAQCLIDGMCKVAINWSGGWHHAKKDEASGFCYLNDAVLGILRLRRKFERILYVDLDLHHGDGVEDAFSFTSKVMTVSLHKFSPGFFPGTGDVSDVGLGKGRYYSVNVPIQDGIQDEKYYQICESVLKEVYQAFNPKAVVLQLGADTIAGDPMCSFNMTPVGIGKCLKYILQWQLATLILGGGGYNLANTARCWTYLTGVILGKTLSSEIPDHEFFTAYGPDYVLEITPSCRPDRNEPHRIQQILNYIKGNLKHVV
Outline: (§2)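 Run by a contract testing lab. Compounds were dissolved in DMSO and tested in 10-dose IC50 mode, using 3-fold serial dilution starting at 10 μM. IC50 was taken from the dose series.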

HCT-116 [8] = experiment: Induction of apoptosis in human HCT116 cells assessed as increase in p53 protein level at 0.1 to 3 uM after 24 hrs by immunoblotting analysis; assay type: functional, cell-based
[9] = Cytotoxicity against human H460 cells by MTT assay; assay type: functional, cell-based; details: NCI-H460
Outline: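 Antiproliferative IC50 in H460 cells; mean ± SD of at least three independent experiments.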

Histone deacetylase = experiment: Inhibition of HDAC in human HeLa cell nuclear extract using Boc-Lys(Ac)-AMC as substrate after 30 mins by fluorimetric analysis; assay type: protein assay
[10] = Oral bioavailability in ICR mouse at 10 mg/kg by LC-MS/MS analysis; assay type: ADME, organism-based; details: in vivo
HCT-116 [11] = experiment: Antitumor activity against human HCT116 cells xenografted in po dosed nude athymic mouse assessed as tumor growth inhibition after 2 to 16 days; assay type: functional, organism-based
HCT-116 [12] = experiment: Anticancer activity against human HCT116 cells assessed as disruption of 3-dimensional spheroid structure after 72 hrs by phase-contrast light microscopic analysis; assay type: functional, cell-based
Outline: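 HCT116 cells (4 × 10^3/well) grown 5 days in semisolid GFR-Matrigel/10% FBS-DMEM (1:1) to form 3D spheres, then exposed to compound for 72 h; sphere structure examined by phase-contrast light microscopy.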

HCT-116 [13] = experiment: Cytotoxicity against human HCT116 cells by MTT assay; assay type: functional, cell-based
[14] = AUC (0 to infinity) in ICR mouse at 2 mg/kg, iv by LC-MS/MS analysis; assay type: ADME, organism-based; parameters: time infinity, dose 2 mg/kg, route intravenous; details: plasma
[15] = Cytotoxicity against human HSC3 cells by MTT assay; assay type: functional, cell-based; details: HSC-3
Histone deacetylase 9 = Histone deacetylase 9 (Homo sapiens, UniProt Q9UKV0); experiment: Inhibition of HDAC9 (unknown origin) by fluorescence assay
Sequence of Histone deacetylase 9 (Q9UKV0 whole entry): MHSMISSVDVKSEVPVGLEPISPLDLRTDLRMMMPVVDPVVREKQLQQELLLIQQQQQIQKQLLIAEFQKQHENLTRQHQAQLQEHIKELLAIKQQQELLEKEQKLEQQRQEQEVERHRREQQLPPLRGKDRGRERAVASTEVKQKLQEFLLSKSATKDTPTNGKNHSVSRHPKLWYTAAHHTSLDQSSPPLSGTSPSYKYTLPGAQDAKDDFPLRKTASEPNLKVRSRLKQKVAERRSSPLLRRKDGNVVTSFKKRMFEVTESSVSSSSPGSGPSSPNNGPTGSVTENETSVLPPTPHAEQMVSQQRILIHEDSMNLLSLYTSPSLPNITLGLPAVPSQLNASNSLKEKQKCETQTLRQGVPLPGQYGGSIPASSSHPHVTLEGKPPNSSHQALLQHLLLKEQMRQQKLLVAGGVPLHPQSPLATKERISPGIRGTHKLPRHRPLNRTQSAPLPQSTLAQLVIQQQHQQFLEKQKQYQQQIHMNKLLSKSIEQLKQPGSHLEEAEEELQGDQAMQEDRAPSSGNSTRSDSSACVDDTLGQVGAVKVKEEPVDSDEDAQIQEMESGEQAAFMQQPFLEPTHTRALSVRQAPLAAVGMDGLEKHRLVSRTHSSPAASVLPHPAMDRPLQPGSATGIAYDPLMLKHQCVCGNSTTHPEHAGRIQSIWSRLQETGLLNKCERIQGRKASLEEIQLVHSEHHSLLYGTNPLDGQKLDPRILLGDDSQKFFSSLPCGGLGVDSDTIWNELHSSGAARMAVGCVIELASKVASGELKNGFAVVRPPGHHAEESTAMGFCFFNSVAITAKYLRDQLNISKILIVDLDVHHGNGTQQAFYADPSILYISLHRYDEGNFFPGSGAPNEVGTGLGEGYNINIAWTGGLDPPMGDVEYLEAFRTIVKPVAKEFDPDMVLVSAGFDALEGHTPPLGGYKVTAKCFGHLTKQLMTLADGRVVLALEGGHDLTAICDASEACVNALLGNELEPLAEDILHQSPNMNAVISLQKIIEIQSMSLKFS
Outline: as §2

[16] = Cytotoxicity against human HONE1 cells by MTT assay; assay type: functional, cell-based
TSGH = experiment: Cytotoxicity against human TSGH cells by MTT assay; assay type: functional, cell-based
HCT-116 [17] = experiment: Cytotoxicity against p53 knock down human HCT116 cells at 0.1 to 3 uM after 72 hrs by MTT assay; assay type: functional, cell-based
HCT-116 [18] = experiment: Induction of apoptosis in human HCT116 cells assessed as accumulation at sub-G1 phase at 1 uM by propidium iodide staining-based flow cytometric analysis; assay type: functional, cell-based; details: TDE = time-dependent effect
Outline: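 HCT116 cells exposed to 1 μM compound for varying time intervals; sub-G1 population quantified by flow cytometry.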

HCT-116 [19] = experiment: Antitumor activity against human HCT116 cells xenografted in nude athymic mouse assessed as tumor growth inhibition at 25 mg/kg/day, po after 2 to 16 days relative to control; assay type: functional; details: read-out: TGI
HCT-116 [20] = experiment: Induction of apoptosis in human HCT116 cells assessed as PARP cleavage at 3 uM after 24 hrs by Western blotting analysis in presence of Z-VAD-FMK; assay type: functional, cell-based
Outline: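 HCT116 cells treated 24 h with 3 μM compound with or without 20 μM z-VAD-fmk pan-caspase inhibitor; caspase 3 and PARP assessed by Western blot.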

[21] = molecular target: T2, Histone deacetylase (Homo sapiens) (UniProt Q13547+O15379+Q9UBN7+Q92769+Q9UQL6+Q8WUI4+Q9BY41+Q96DB2+P56524+Q9UKV0+Q969S8); details: HCT-116, 1 uM
HT-29 = experiment: Cytotoxicity against human HT-29 cells by MTT assay; assay type: functional, cell-based
Mus musculus [22] = experiment: Toxicity in ICR mouse at 400 to 1000 mg/kg, po treated for 7 days measured for 1 week; assay type: organism-based; parameters: dose 400-1000 mg/kg, route oral; details: in vivo, 168 h
Outline: as §1

PC-3 = experiment: Cytotoxicity against human PC3 cells by MTT assay; assay type: functional, cell-based
[23] = molecular target: T2, Histone deacetylase (Homo sapiens); details: HCT-116, 1 uM; remark: listed apart in the source
MCF7 = experiment: Cytotoxicity against human MCF7 cells by MTT assay; assay type: functional, cell-based
KB = experiment: Cytotoxicity against human KB cells by MTT assay; assay type: functional, cell-based

Sequence of Histone deacetylase 2 (Q92769 whole entry): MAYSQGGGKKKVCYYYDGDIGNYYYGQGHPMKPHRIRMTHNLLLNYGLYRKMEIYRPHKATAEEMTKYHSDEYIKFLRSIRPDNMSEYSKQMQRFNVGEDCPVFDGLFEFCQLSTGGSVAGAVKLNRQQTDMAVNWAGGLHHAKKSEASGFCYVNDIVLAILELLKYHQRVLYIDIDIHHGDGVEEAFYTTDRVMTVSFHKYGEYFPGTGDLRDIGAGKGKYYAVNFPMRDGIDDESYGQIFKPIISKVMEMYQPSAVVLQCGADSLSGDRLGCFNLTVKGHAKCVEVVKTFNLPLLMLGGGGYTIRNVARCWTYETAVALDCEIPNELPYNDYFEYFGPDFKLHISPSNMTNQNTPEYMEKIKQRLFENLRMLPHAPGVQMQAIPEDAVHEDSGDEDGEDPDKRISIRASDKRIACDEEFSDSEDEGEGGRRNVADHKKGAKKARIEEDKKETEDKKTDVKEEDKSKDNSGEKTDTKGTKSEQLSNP

In the case of `O=C(/C=C/c1cccc(S(=O)(=O)n2ccc3cccnc32)c1)NO`, the IC50 (Histone deacetylase 2) is reported as 1160 nM, the Activity (Mus musculus [1]) is reported as “Non-toxic” and the Activity (HCT-116 [2]) is reported as “inactive”. The half-life [3] was 2.4 h, the Cmax [4] was 409 ng/mL and the clearance [5] was 127 mL/min/kg. It also gave an IC50 (Histone deacetylase 1) of 310 nM, a Tmax [6] of 0.3 h and an inhibition in vivo at 100 mg/kg/day (HCT-116 [7]) of 66.9%. For the same molecule, the IC50 (Histone deacetylase 8) was 1390 nM, the Activity (HCT-116 [8]) was “Active” and the IC50 [9] was 570 nM. For the same molecule, the IC50 (Histone deacetylase) was 100 nM, the bioavailability [10] was 33% and the TGI (HCT-116 [11]) was “Dose-dependent effect”. The Activity (HCT-116 [12]) was “Dose-dependent effect”, the IC50 (HCT-116 [13]) was 390 nM and the AUC(0-inf) [14] was 289 ng·h/mL. For the same molecule, the IC50 [15] was 660 nM, the IC50 (Histone deacetylase 9) was 5340 nM and the IC50 [16] was 1200 nM. For the same molecule, the IC50 (TSGH) was 2100 nM, the Activity (HCT-116 [17]) was “inactive” and the Activity (HCT-116 [18]) was “tde”. For the same molecule, the inhibition in vivo at 25 mg/kg/day (HCT-116 [19]) was 55.8%, the Activity (HCT-116 [20]) was “inactive” and the inhibition [21] was “inactive”. The IC50 (HT-29) was 1240 nM, the Activity (Mus musculus [22]) was “Non-toxic” and the IC50 (PC-3) was 1630 nM. For the same molecule, the inhibition [23] was “inactive”, the IC50 (MCF7) was 1330 nM and the IC50 (KB) was 760 nM.

From ChEMBL document CHEMBL3259569 (J Med Chem, 2014)
